Results reported in ChEMBL document CHEMBL1123290, “Synthesis, antimalarial activity, and quantitative structure-activity relationships of tebuquine and a series of related 5-[(7-chloro-4-quinolinyl)amino]-3-[(alkylamino)methyl] [1,1'-biphenyl]-2-ols and N omega-oxides” (1986).

Legend:
Assay type in all cases: functional
[1] = system: Plasmodium berghei; test: Antimalarial activity in primary screen
[2] = system: Plasmodium berghei; test: Change in mean survival time of Plasmodium berghei infected mice (Mus musculus) on 1.25 mg/kg subcutaneous dose
[3] = system: Plasmodium berghei; test: Difference in mean survival time of Plasmodium berghei infected mice (Mus musculus) after 10 mg/kg subcutaneous dose
[4] = system: Plasmodium berghei; test: Change in mean survival time for control (average 6.2 days) versus treated mice (Mus musculus) after 160 mg/kg subcutaneous dose
[5] = system: Plasmodium berghei; test: Change in mean survival time of Plasmodium berghei infected mice (Mus musculus) after […] subcutaneous dose
[6] = system: Plasmodium berghei; test: Change in mean survival time for control (average 6.2 days) versus treated mice (Mus musculus) after 20 mg/kg subcutaneous dose
[7] = system: Plasmodium berghei; test: Change in mean survival time for control (average 6.2 days) versus treated mice (Mus musculus) after 320 mg/kg subcutaneous dose
[8] = system: Plasmodium berghei; test: Change in mean survival time for control (average 6.2 days) versus treated mice (Mus musculus) after 40 mg/kg subcutaneous dose
[9] = system: Plasmodium berghei; test: Change in mean survival time in control (average 6.2 days) versus treated mice (Mus musculus) after 80 mg/kg subcutaneous dose
[10] = system: Plasmodium berghei; test: (§1) Change in mean survival time for control (average 6.2 days) versus treated mice (Mus musculus) 72 hrs after […] subcutaneous dose
[11] = system: Plasmodium berghei; test: Antimalarial activity as 60-day survivors in infected mice (Mus musculus) after single 320mg/kg subcutaneous dose 72 hr post infection
Outline: (§2)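 Mice were infected with a normal drug-sensitive Plasmodium berghei strain. At 72 h postinfection each received one subcutaneous dose of compound dissolved or suspended in peanut oil, in five-mouse groups per dose. The read-out was the number of mice alive at 60 days postinfection, which were scored as cured.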

[12] = system: Mus musculus; test: Antimalarial activity, administered as a single subcutaneous dose of 640 mg/kg, 72 hrs post infection measured as number of mice (Mus musculus) surviving at 60 days post infection; outline: as §2
[13] = system: Plasmodium berghei; test: Antimalarial activity as 60-day survivors in Plasmodium berghei infected mice (Mus musculus) after single 160mg/kg subcutaneous dose 72 hr post infection; outline: as §2
[14] = system: Plasmodium berghei; test: Change in mean survival time of Plasmodium berghei infected mice (Mus musculus) after 5 mg/kg subcutaneous dose
[15] = system: Mus musculus; test: Antimalarial activity, administered as a single subcutaneous dose of 80 mg/kg, 72 hrs post infection measured as number of mice (Mus musculus) surviving at 60 days post infection; outline: as §2
[16] = system: Mus musculus; test: Antimalarial activity, administered as a single subcutaneous dose of 40 mg/kg, 72 hrs post infection measured as number of mice (Mus musculus) surviving at 60 days post infection; outline: as §2
[17] = system: Plasmodium berghei; test: Change in mean survival time for control (average 6.2 days) versus treated mice (Mus musculus) 72 hrs after 5 mg/kg subcutaneous dose
[18] = system: Plasmodium berghei; test: as §1; remark: listed apart in the source
[19] = system: Plasmodium berghei; test: Change in mean survival time for control (average 6.2 days) versus treated mice (Mus musculus) 72 hrs after 10 mg/kg subcutaneous dose
[20] = system: Plasmodium berghei; test: Change in mean survival time for control (average 6.2 days) versus treated mice (Mus musculus) 72 hrs after 160 mg/kg subcutaneous dose
[21] = system: Plasmodium berghei; test: Change in mean survival time for control (average 6.2 days) versus treated mice (Mus musculus) 72 hrs after […] subcutaneous dose
[22] = system: Plasmodium berghei; test: Change in mean survival time for control (average 6.2 days) versus treated mice (Mus musculus) 72 hrs after 20 mg/kg subcutaneous dose
[23] = system: Plasmodium berghei; test: Change in mean survival time for control (average 6.2 days) versus treated mice (Mus musculus) 72 hrs after 320 mg/kg subcutaneous dose
[24] = system: Plasmodium berghei; test: Antimalarial activity as 60-day survivors in infected mice (Mus musculus) after single 20 mg/kg subcutaneous dose 72hr post infection; outline: as §2

| SMILES | ED30 [1] | Delta MST [2] | Delta MST [3] | Delta MST [4] | Delta MST [5] | Delta MST [6] | Delta MST [7] | Delta MST [8] | Delta MST [9] | Delta MST [10] | No. of mice cured [11] | No. of mice cured [12] | No. of mice cured [13] | Delta MST [14] | No. of mice cured [15] | other results |
| --- | --- | --- | --- | --- | --- | --- | --- | --- | --- | --- | --- | --- | --- | --- | --- | --- |
| CCN(CC)Cc1cc(Nc2cc[n+]([O-])c3cc(Cl)ccc23)cc(-c2ccc(OC)cc2)c1O | 423 mg/kg | 0.1 days | 1.1 days | 7.3 | -0.1 days | 3.7 days | 8.2 days | 7.3 days | 9.1 days | 15 days | 1 | 2 | – | – | – | – |
| CCN(CC)Cc1cc(Nc2cc[n+]([O-])c3cc(Cl)ccc23)cc(-c2ccc(OC)c(OC)c2)c1O | 204 mg/kg | – | – | 11.4 | – | 2.4 days | 12.4 days | 5.4 days | 5 days | 11.1 days | 3 | 2 | – | – | – | – |
| CCN(CC)Cc1cc(Nc2cc[n+]([O-])c3cc(Cl)ccc23)cc(-c2ccccc2OC)c1O | 170 mg/kg | – | – | 8.9 days | – | 0.7 days | 36.2 days | 6.9 days | 8.7 days | 27.2 days | 1 | 1 | 2 | – | – | – |
| CCN(CC)Cc1cc(Nc2cc[n+]([O-])c3cc(Cl)ccc23)cc(-c2cccc(F)c2)c1O | 33.7 mg/kg | -0.1 days | – | 29.6 days | 0.5 days | 27.2 days | 24.1 days | 22.8 days | 22.6 days | 14.8 days | 3 | 1 | 3 | 4.5 days | 2 | – |
| CCN(CC)Cc1cc(Nc2cc[n+]([O-])c3cc(Cl)ccc23)cc(-c2ccc(Cl)c(Cl)c2)c1O | 36.6 mg/kg | -0.1 days | 5.9 days | 29.1 days | -0.1 days | 12 days | – | 21.2 days | 25.7 days | – | 5 | 5 | 2 | 0.7 days | 2 | No. of mice cured [16]: 1 |
| CCN(CC)Cc1cc(Nc2ccnc3cc(Cl)ccc23)cc(-c2ccccc2Cl)c1O | 15.3 mg/kg | – | – | – | – | – | – | – | – | – | 4 | 5 | 4 | – | 5 | Delta MST [17]: 4.7 days; Delta MST [18]: 0.7 days; Delta MST [19]: 14.7 days; Delta MST [20]: 41.9 days; Delta MST [21]: 0.3 days; Delta MST [22]: 17.2 days; Delta MST [23]: 41.9 days; No. of mice cured [24]: 2; No. of mice cured [16]: 5 |
| CCN(CC)Cc1cc(Nc2cc[n+]([O-])c3cc(Cl)ccc23)cc(-c2ccccn2)c1O | 550 mg/kg | – | – | 3 days | – | 0.4 days | 5.1 days | 0 days | 1 days | 9.1 days | 1 | 1 | – | – | – | – |
| CCN(CC)Cc1cc(Nc2cc[n+]([O-])c3cc(Cl)ccc23)cc(-c2cc(OC)ccc2OC)c1O | 2450 mg/kg | – | – | 6 days | – | 0.6 days | 7.8 days | 2.6 days | 2 days | 27.1 days | – | 1 | – | – | – | – |
| [O-][n+]1ccc(Nc2cc(CN3CCCC3)c(O)c(-c3ccc(Cl)c(Cl)c3)c2)c2ccc(Cl)cc21 | – | -0.1 days | 2.3 days | 24.4 days | -0.1 days | 7.9 days | – | 10.7 days | 25.4 days | – | 5 | 5 | 3 | 0.7 days | 2 | – |
